How the values were obtained:
HCT-116 [1] = experiment: Growth inhibition of human HCT116 cells after 72 hrs by MTS assay; assay type: functional, cell-based; settings: HCT-116, 72 h
Method in brief: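 HCT116 grown in McCoy's 5A, 10% FBS, 37 °C, 5% CO2; 5000 cells/well; compound in DMSO added 24 h after plating, 72 h exposure. Viability by MTS/PMS reduction to formazan, absorbance 490 nm. IC50 with 95% CI by curve fit; at least three independent experiments.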

HepG2 = experiment: Growth inhibition of human HepG2 cells after 72 hrs by MTS assay; assay type: functional, cell-based; settings: HepG2, 72 h
Method in brief: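 HepG2 grown in DMEM with 10% FBS and 1% nonessential amino acids; 5000 cells/well; medium replaced with DMSO-dissolved compound 24 h post-seeding, 72 h exposure. MTS formazan absorbance read at 490 nm. IC50 derived with 95% CI; at least three independent experiments.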

HCT-116 [2] = experiment: Cell cycle arrest in human HCT116 cells assessed as accumulation at G1 phase at antiproliferative IC50 after 24 hrs by propidium iodide staining based flow cytometry (reference value: 31%); assay type: functional
HCT-116 [3] = experiment: Cell cycle arrest in human HCT116 cells assessed as accumulation at S phase at antiproliferative IC50 after 24 hrs by propidium iodide staining based flow cytometry (reference value: 38.8%); assay type: functional
HCT-116 [4] = experiment: Cell cycle arrest in human HCT116 cells assessed as accumulation at G2/M phase at antiproliferative IC50 after 24 hrs by propidium iodide staining based flow cytometry (reference value: 30.2%); assay type: functional
HCT-116 [5] = experiment: Cell cycle arrest in human HCT116 cells assessed as accumulation at G1 phase at 2 times antiproliferative IC50 after 24 hrs by propidium iodide staining based flow cytometry (reference value: 31%); assay type: functional
HCT-116 [6] = experiment: Cell cycle arrest in human HCT116 cells assessed as accumulation at S phase at 2 times antiproliferative IC50 after 24 hrs by propidium iodide staining based flow cytometry (reference value: 38.8%); assay type: functional
HCT-116 [7] = experiment: Cell cycle arrest in human HCT116 cells assessed as accumulation at G2/M phase at 2 times antiproliferative IC50 after 24 hrs by propidium iodide staining based flow cytometry (reference value: 30.2%); assay type: functional
HCT-116 [8] = experiment: Cytotoxicity against human HCT116 cells assessed as cell death at antiproliferative IC50 after 72 hrs by LDH release assay relative to control; assay type: functional
Method in brief: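 HCT116 cells grown in McCoy's 5A with 10% FBS at 37 °C, 5% CO2, and treated 24 h after plating for 72 h with compound or DMSO vehicle. Supernatants were spun at 250g for 2 min, and attached cells were lysed. LDH reagent was added for 15 min at room temperature in the dark, and absorbance was read at 490/620 nm. Release = supernatant/(supernatant + lysate) LDH, fold over DMSO; mean ± SEM, ≥3 experiments.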

HCT-116 [9] = experiment: Induction of apoptosis in human HCT116 cells assessed as apoptotic nuclei at antiproliferative IC50 after 24 hrs by Hoechst 33258 staining based fluorescence microscopic method (reference value: <2%); assay type: functional
Method in brief: (§1)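 HCT116 seeded 150 000 cells per 35 mm dish; treated 24 h, fixed in 4% paraformaldehyde in PBS pH 7.4, 10 min 25 °C, stained Hoechst 33258 5 μg/mL, 5 min. Fluorescence microscopy; condensed or fragmented chromatin scored apoptotic; three random fields of about 100 nuclei per sample; percent apoptotic nuclei, mean ± SEM, ≥3 experiments.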

HCT-116 [10] = experiment: Induction of apoptosis in human HCT116 cells assessed as apoptotic nuclei at 2 times antiproliferative IC50 after 24 hrs by Hoechst 33258 staining based fluorescence microscopic method (reference value: <2%); assay type: functional; method in brief: as §1
HCT-116 [11] = experiment: Induction of apoptosis in human HCT116 cells assessed as caspase-3/7 activation at antiproliferative IC50 after 24 hrs by Caspase-Glo assay relative to DMSO control; assay type: functional
Method in brief: (§2)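 HCT116 at 5000 cells/well exposed 24 h. Caspase-Glo 3/7 reagent (DEVD-aminoluciferin substrate) 75 μL/well, 30 min room temperature for lysis and signal build-up; luminescence read. Activity expressed as fold of the reference treatment (DMSO vehicle or 5-FU); mean ± SEM, at least three experiments.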

HCT-116 [12] = experiment: Induction of apoptosis in human HCT116 cells assessed as caspase-3/7 activation at antiproliferative IC50 after 24 hrs by Caspase-Glo assay relative to 5-fluorouracil; assay type: functional; method in brief: as §2

Structure (SMILES)	IC50 (HCT-116 [1]) [µM]	IC50 (HepG2) [µM]	Activity (HCT-116 [2])	Activity (HCT-116 [3]) [%]	Activity (HCT-116 [4])	Activity (HCT-116 [5])	Activity (HCT-116 [6]) [%]	Activity (HCT-116 [7])	fold change (FC) (HCT-116 [8])	Activity (HCT-116 [9]) [%]	Activity (HCT-116 [10]) [%]	fold change (FC) (HCT-116 [11])	fold change (FC) (HCT-116 [12])
CC[C@H]1CN(C)[C@H]2Cc3c([nH]c4ccccc34)[C@H](c3cc4c5c([nH]c4cc3OC)C3(C(=O)OC)C[C@@H]4C[C@H](CC)[C@@H]3N(CC5)C4)C[C@@H]1C2C(=O)OC (stereo partly drawn)	8.5	> 10	2.39%	21.9	75.7 - 77%	27.7%	28.5	43.8 - 47%	2.5 - 2.8	31	40	1.6 - 5.2	1.5 - 3.7
CC[C@@H]1CN(C)[C@H]2Cc3c([nH]c4ccccc34)[C@H](c3c(OC)ccc4c5c([nH]c34)C3(C(=O)OC)C[C@@H]4C[C@H](CC)[C@@H]3N(CC5)C4)C[C@@H]1C2C(=O)OC (stereo partly drawn)	> 10	> 10	–	–	–	–	–	–	–	–	–	–	–
CC[C@H]1CN(C)[C@H]2Cc3c([nH]c4ccccc34)[C@H](c3c(OC)ccc4c5c([nH]c34)C3(C(=O)OC)CC4C[C@H](CC)[C@@H]3N(CC5)C4=O)C[C@@H]1C2C(=O)OC (stereo partly drawn)	> 10	> 10	41.7 - 46%	36.5	21.8%	62 - 67.2%	15.9	16.9%	2.5 - 2.8	16	25	1.6 - 5.2	1.5 - 3.7
CC[C@H]1CN(C)[C@H]2Cc3c([nH]c4ccccc34)[C@H](c3cc4c5c([nH]c4cc3OC)C3(C(=O)OC)CC4C[C@H](CC)[C@@H]3N(CC5)C4=O)C[C@@H]1C2C(=O)OC (stereo partly drawn)	8.8	> 10	34.4%	39.4	26.2 - 32%	32%	17.5	44 - 50.5%	2.5 - 2.8	16	37	1.6 - 5.2	1.5 - 3.7
CC[C@H]1CN(C)[C@H]2Cc3c([nH]c4ccccc34)[C@H](c3c(OC)ccc4c5c([nH]c34)C3(C(=O)OC)C[C@@H]4C[C@H]([C@H](C)O)[C@@H]3N(CC5)C4)C[C@@H]1C2C(=O)OC (stereo partly drawn)	8.4	> 10	42.3 - 49%	39.3	18.5%	55 - 65%	19.3	15.7%	2.5 - 2.8	11	13	1.6 - 5.2	1.5 - 3.7
O=c1[nH]cc(F)c(=O)[nH]1 [FLUOROURACIL]	2.5	> 10	21.3%	78.7	0%	39.8%	55.7	4.48%	2.2 - 2.5	–	–	–	–

Reference: ChEMBL document CHEMBL4041486, “Vobasinyl-Iboga Alkaloids from Tabernaemontana elegans: Cell Cycle Arrest and Apoptosis-Inducing Activity in HCT116 Colon Cancer Cells” (J Nat Prod, 2016)
